Measured values collected from several papers.
Target: Adenosine receptor A2a (ADORA2A, Homo sapiens, UniProt P29274)

SMILES	observed	method	tested at	measurement	value
OC[C@@]12C[C@@H]1[C@@H](n1cnc3c(NC(C4CCCC4)C4CCCC4)nc(Cl)nc31)[C@H](O)[C@@H]2O	ligand displacement	radioligand	10 µM	inhibition	24%
CCN(CC)CCCC[C@H](NC(=O)[C@H](CC(C)C)NC(=O)[C@H](C)NC(=O)[C@H](Cc1ccccc1)NC(=O)c1ccc(C(C)(C)C)cc1)C(=O)N[C@@H](CO)C(=O)OC	ligand displacement	radioligand	10 µM	remaining binding	102%
Nc1ncc(-c2nc(N3CCOCC3)nc(N3CCOCC3)n2)c(C(F)F)n1	cell-free assay	radioligand	10 µM	remaining signal	93.3%
C[C@H](C(=O)N[C@H]1COc2ccccc2[C@@H]1S(C)(=O)=O)c1ccc(F)cc1	cell-free assay	–	10 µM	inhibition	1%
O=C(Nc1cccnn1)N1CCN([C@@H]2CCOc3cc(C(F)(F)F)ccc32)CC1	ligand displacement	–	20 µM	inhibition	15%
CC(C)N1CCC[C@H]1CNC(=O)c1cn(C2CCCC2)c(=O)c2c1c1ccccc1n2C	ligand displacement	radioligand	10 µM	inhibition	6%
COc1ccc(S(=O)(=O)N2CCCCC2)cc1C	ligand displacement	radioligand	10 µM	inhibition	< 30%
c1ccc(C(NCCNC(c2ccccc2)c2ccccc2)c2ccccc2)cc1	cell-free assay	–	10 µM	inhibition	12%
COCc1c(-c2cc3cc(C)cc(OC)c3s2)c2c(N)ncnn2c1CN1CCNC(=O)C1	ligand displacement	radioligand	10 µM	inhibition	7%
CC(C)Cn1cnc2c(N)nc3ccccc3c21	ligand displacement	radioligand	10 µM	inhibition	89%
Clc1ccc2c(C3CCN(CCc4c[nH]c5ccccc45)CC3)c[nH]c2c1	ligand displacement	radioligand	10 µM	inhibition	-12%
OC[C@@]12C[C@@H]1[C@@H](n1cnc3c(NC(C4CCCC4)C4CCCC4)nc(Cl)cc31)[C@H](O)[C@@H]2O	ligand displacement	radioligand	10 µM	inhibition	-12%
O=c1ccc2ccccc2o1	ligand displacement	radioligand	10 µM	inhibition	-4.26%
